No end group written: not given here.
Legend:
[1] = molecular target: T1, PTHR1-6E (Homo sapiens, UniProt Q03431, A83I/D81R/G76A/K80A/K82Q/P78E/R79L/S71Q/S73D/S75E/T74Q); test: cAMP response; type: cell-based
T1 sequence (Q03431 23-593 S71Q/S73D/T74Q/S75E/G76A/P78E/R79L/K80A/D81R/K82Q/A83I limits assumed): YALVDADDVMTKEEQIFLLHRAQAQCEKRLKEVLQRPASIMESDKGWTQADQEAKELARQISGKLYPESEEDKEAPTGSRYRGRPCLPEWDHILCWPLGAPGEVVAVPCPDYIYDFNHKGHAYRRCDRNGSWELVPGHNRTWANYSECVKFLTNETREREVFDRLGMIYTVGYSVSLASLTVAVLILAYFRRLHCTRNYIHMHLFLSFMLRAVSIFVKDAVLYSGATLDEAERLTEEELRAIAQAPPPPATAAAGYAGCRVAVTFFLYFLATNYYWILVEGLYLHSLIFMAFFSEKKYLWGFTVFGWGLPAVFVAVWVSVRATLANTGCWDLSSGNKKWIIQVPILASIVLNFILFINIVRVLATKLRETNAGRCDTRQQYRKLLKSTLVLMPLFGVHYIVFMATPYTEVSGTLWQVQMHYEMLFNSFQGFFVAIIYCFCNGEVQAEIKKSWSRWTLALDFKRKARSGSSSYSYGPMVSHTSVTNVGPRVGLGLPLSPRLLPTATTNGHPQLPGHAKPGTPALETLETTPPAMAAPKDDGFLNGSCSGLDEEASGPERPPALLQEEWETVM
Summary of the method: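 HEK293 cells stably expressing PTHR1 carrying the 6E tag plus a cAMP-responsive luciferase (Glosensor) were treated with graded concentrations of VHH–PTH1–11 conjugates. cAMP was read as luminescence. EC50 came from a sigmoidal dose–response fit with variable slope, using replicate wells per experiment and three independent experiments.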

[2] = test system: PTHR1-6E-HEK cells; test: Flow cytometry binding of VHH–biotin–PTH conjugates to PTHR1-6E-HEK cells; design: species or system human
Summary of the method: (§1)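 Adherent cells were detached with trypsin, washed, resuspended in PBS, and stained for 1 h on ice with graded concentrations of biotin-labelled VHH–PTH1–11 conjugates. Cells were washed, stained with streptavidin–PE, and analysed by flow cytometry. Line 1 used PTHR1-6E-HEK cells (HEK293 expressing PTHR1 with the 6E tag in the extracellular domain); line 2 used parental HEK293 cells. Median fluorescence intensity was fitted to sigmoidal curves, with maximal staining expressed relative to the MHC-I conjugate; three independent experiments.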

[3] = test system: neg-HEK cells; test: Flow cytometry binding of VHH–biotin–PTH conjugates to neg-HEK cells; conditions: for EC50: read-out: Binding EC50, Neg-HEK, 1 h on ice, streptavidin–PE, flow cytometry (MFI), mean of three independent experiments
Summary of the method: as §1

[4] = test system: human PTHR1; test: cAMP stimulation by PTH1–34 CLAMPs on receptor cells; type: cell-based; conditions: HEK293 cells (receptor cells) that express human PTHR1; Fig. 5 (legend: PTHR1-6E-HEK)

Row | Molecule | cAMP stimulation compared with PTH1–34 (in words) [4] | EC50 [3] [nM] | further results
1 | CC[C@H](C)[C@H](NC(=O)[C@H](CCC(=O)O)NC(=O)[C@H](CO)NC(=O)[C@@H](NC(=O)[C@@H](N)CO)C(C)C)C(=O)N[C@@H](CCC(N)=O)C(=O)N[C@@H](CC(C)C)C(=O)N[C@@H](CCSC)C(=O)N[C@@H](Cc1c[nH]cn1)C(=O)N[C@@H](CC(N)=O)C(=O)N[C@@H](CC(C)C)C(=O)NCC(=O)N[C@@H](CCCCN)C(=O)N[C@@H](Cc1c[nH]cn1)C(=O)N[C@@H](CC(C)C)C(=O)N[C@@H](CC(N)=O)C(=O)N[C@@H](CO)C(=O)N[C@@H](CCSC)C(=O)N[C@@H](CCC(=O)O)C(=O)N[C@@H](CCCNC(=N)N)C(=O)N[C@H](C(=O)N[C@@H](CCC(=O)O)C(=O)N[C@@H](Cc1c[nH]c2ccccc12)C(=O)N[C@@H](CC(C)C)C(=O)N[C@@H](CCCNC(=N)N)C(=O)N[C@@H](CCCCN)C(=O)N[C@@H](CCCCN)C(=O)N[C@@H](CC(C)C)C(=O)N[C@@H](CCC(N)=O)C(=O)N[C@@H](CC(=O)O)C(=O)N[C@H](C(=O)N[C@@H](Cc1c[nH]cn1)C(=O)N[C@@H](CC(N)=O)C(=O)N[C@@H](Cc1ccccc1)C(=O)N[C@@H](CS)C(N)=O)C(C)C)C(C)C [PTH1–34, reference compound] |  |  | EC50 [1]: 0.18 nM
2 | VHH6E–PTH1–11: conjugate of VHH6E (binds UBC6E epitope tag), biotin and PTH1–11 (SVSEIQLMHNL; also: conjugated to VHH6E nanobody and biotin; UniProt P01270 32-42, looked up, fragment) |  |  | staining signal compared with VHHMHC-I (in words) [2]: stronger signal than staining with VHHMHC-I; maximal staining (in words) ([3]; HEK-neg cells): a The maximal staining for VHH6E–PTH1–11 on HEK-neg cells was very weak, so binding EC50 values were not determined (ND).
3 | VHHGFP–PTH1–34: CLAMP of PTH1–34 conjugated to VHH that targets GFP (SVSEIQLMHNLGKHLNSMERVEWLRKKLQDVHNF; also: conjugated to anti-GFP VHH (with biotin); UniProt P01270 32-65, looked up, fragment) | performed similarly to PTH1–34 itself |  | 
4 | VHHMHC-II–PTH1–34: CLAMP of PTH1–34 conjugated to VHH that targets murine MHC-II (SVSEIQLMHNLGKHLNSMERVEWLRKKLQDVHNF; Parathyroid hormone conjugated to anti-MHC-II VHH; UniProt P01270 32-65, looked up, fragment) | performed similarly to PTH1–34 itself |  | 
5 | VHHMHC-I–PTH1–11: conjugate of VHHMHC-I (targets human β2-microglobulin, previously Nb30), biotin and PTH1–11 (SVSEIQLMHNL; also: conjugated to anti-β2-microglobulin VHH and biotin; UniProt P01270 32-42, looked up, fragment) |  | 4.3 | stimulation of cAMP responses (in words) ([1]; PTHR1-6E-HEK cells, Fig. 2e and Table 1): essentially inactive in stimulating cAMP responses
6 | VHHa5b1–PTH1–11: conjugate of VHHα5β1 (targets integrin α5β1), biotin and PTH1–11 (SVSEIQLMHNL; also: conjugated to anti-integrin α5β1 VHH and biotin; UniProt P01270 32-42, looked up, fragment) |  | 3 | 
